Values after ≈ are worked out from the molar mass of the structure shown. Active and inactive are the calls of the source. No cut-off for these calls is given here.
Tests used:
[1] = system: Staphylococcus aureus; assay: Inhibition of protein synthesis in Staphylococcus aureus ATCC 29213 at 8 times MIC measured by liquid scintillation counter; format: functional
[2] = system: Staphylococcus epidermidis; assay: Antimicrobial activity against methicillin-resistant Staphylococcus epidermidis ATCC 700296 assessed as bacterial growth inhibitions by CLSI protocol based microdilution method; format: functional
[3] = system: Staphylococcus aureus; assay: Antimicrobial activity against methicillin-resistant Staphylococcus aureus ATCC 700699 assessed as bacterial growth inhibitions by CLSI protocol based microdilution method; format: functional
[4] = system: Enterococcus faecalis; assay: Antimicrobial activity against vancomycin-susceptible Enterococcus faecalis ATCC 29212 assessed as bacterial growth inhibitions by CLSI protocol based microdilution method
[5] = system: Bacillus subtilis; assay: Antimicrobial activity against Bacillus subtilis ATCC 6623 assessed as bacterial growth inhibitions by CLSI protocol based microdilution method; format: functional
How it was run: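 Broth microdilution starting at 50 µg/ml with 2-fold serial dilutions; run in triplicate.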

[6] = system: Enterococcus faecium; assay: Antimicrobial activity against vancomycin-resistant Enterococcus faecium ATCC 700221 assessed as bacterial growth inhibitions by CLSI protocol based microdilution method; format: functional
[7] = system: Staphylococcus aureus; assay: Antimicrobial activity against methicillin-susceptible Staphylococcus aureus ATCC 25923 assessed as bacterial growth inhibitions by CLSI protocol based microdilution method; format: functional
[8] = system: Staphylococcus aureus; assay: Antimicrobial activity against antibiotic-resistant Staphylococcus aureus BM-2312 assessed as bacterial growth inhibitions by CLSI protocol based microdilution method; format: functional
[9] = system: Staphylococcus aureus; assay: Antimicrobial activity against methicillin-resistant Staphylococcus aureus ATCC 33591 assessed as bacterial growth inhibitions by CLSI protocol based microdilution method; format: functional
[10] = system: Staphylococcus aureus; assay: Antimicrobial activity against methicillin-resistant Staphylococcus aureus ATCC 33592 assessed as bacterial growth inhibitions by CLSI protocol based microdilution method; format: functional
[11] = system: Staphylococcus aureus; assay: Antibacterial activity against methicillin resistant Staphylococcus aureus ATCC 700699 persisters assessed as reduction in viability at 64 times MIC by colony counting method; format: functional, organism-based
How it was run: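 Stationary-phase S. aureus from overnight CAMHB culture (35 °C, 200 rpm), washed thrice in PBS, diluted to ~5 × 10^8 CFU/ml. Incubated with antibiotic at 35 °C, 200 rpm. Aliquots taken at set times, washed, serially diluted in PBS, drop-plated (6 × 6) on TSA with 5% sheep blood. Colonies counted after 18–20 h at 35 °C. Triplicates.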

[12] = system: Enterococcus faecalis; assay: Antibiofilm activity against Enterococcus faecalis ATCC 29212 assessed as inhibition of biofilm formation at 2 times MIC after 24 hrs by crystal violet staining based assay relative to control; format: functional; parameters: scale not given: the % may be the effect or the level left
How it was run: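 Overnight culture brought to 0.5 McFarland in PBS, diluted 1:100 in CAMHB with 1% glucose. Inhibition: cells plus compound (in DMSO) at 2x, 1x, 0.5xMIC, 24 h at 35 °C, triplicate. Destruction: 24 h biofilm grown without drug, washed, fresh medium with compound, further 24 h. Then washed, dried, 0.1% crystal violet, solubilized in 33% acetic acid, OD 620 nm. Controls are DMSO-only and broth-only wells.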

Row | Compound | inhibition [1] | MIC [2] | MIC [3] | MIC [4] | MIC [5] | MIC [6] | MIC [7] | MIC [8] | MIC [9] | MIC [10] | Activity [11] | Activity [12]
1 | CC(=O)NC[C@H]1CN(c2ccc(N3CCOCC3)c(F)c2)C(=O)O1 | 70.7% |  |  |  |  |  |  |  |  |  |  | 
2 | O=C(O)c1ccc(-n2cc(CNc3ccc(Br)c(Cl)c3)c(-c3ccc(C(F)(F)F)cc3)n2)cc1 |  | 0.78 µg/mL (≈ 1.42 µM) | 0.78 µg/mL (≈ 1.42 µM) | 1.56 µg/mL (≈ 2.83 µM) | 0.78 µg/mL (≈ 1.42 µM) | 0.78 µg/mL (≈ 1.42 µM) | 0.78 µg/mL (≈ 1.42 µM) | 0.78 µg/mL (≈ 1.42 µM) | 0.78 µg/mL (≈ 1.42 µM) | 0.78 µg/mL (≈ 1.42 µM) |  | 
3 | NS(=O)(=O)c1ccc(NCc2cn(-c3ccc(C(=O)O)cc3)nc2-c2ccc(C(F)(F)F)cc2)cc1 |  | 50 µg/mL (≈ 96.8 µM) | 0.39 µg/mL (≈ 0.755 µM) | inactive | 50 µg/mL (≈ 96.8 µM) | inactive | 50 µg/mL (≈ 96.8 µM) | 50 µg/mL (≈ 96.8 µM) | 50 µg/mL (≈ 96.8 µM) | 50 µg/mL (≈ 96.8 µM) |  | 
4 | GENTAMICIN |  |  |  |  |  |  |  |  |  |  | inactive | 
5 | O=C(O)c1ccc(-n2cc(CNc3cc(Cl)c(F)c(Cl)c3F)c(-c3ccc(C(F)(F)F)cc3)n2)cc1 |  | 0.78 µg/mL (≈ 1.44 µM) | 0.78 µg/mL (≈ 1.44 µM) | 0.78 µg/mL (≈ 1.44 µM) | 0.78 µg/mL (≈ 1.44 µM) | 0.78 µg/mL (≈ 1.44 µM) | 0.78 µg/mL (≈ 1.44 µM) | 0.78 µg/mL (≈ 1.44 µM) | 0.78 µg/mL (≈ 1.44 µM) | 0.78 µg/mL (≈ 1.44 µM) |  | 80%
6 | O=C(O)c1ccc(-n2cc(CNc3cc(C(F)(F)F)cc(C(F)(F)F)c3)c(-c3ccc(C(F)(F)F)cc3)n2)cc1 |  | 1.56 µg/mL (≈ 2.72 µM) | 0.78 µg/mL (≈ 1.36 µM) | 0.78 µg/mL (≈ 1.36 µM) | 0.78 µg/mL (≈ 1.36 µM) | 0.78 µg/mL (≈ 1.36 µM) | 0.78 µg/mL (≈ 1.36 µM) | 0.78 µg/mL (≈ 1.36 µM) | 0.78 µg/mL (≈ 1.36 µM) | 0.78 µg/mL (≈ 1.36 µM) |  | 
7 | O=C(O)c1ccc(-n2cc(CNc3cccc(Br)c3)c(-c3ccc(C(F)(F)F)cc3)n2)cc1 |  | 3.12 µg/mL (≈ 6.04 µM) | 1.56 µg/mL (≈ 3.02 µM) | 6.25 µg/mL (≈ 12.1 µM) | 0.78 µg/mL (≈ 1.51 µM) | 1.56 µg/mL (≈ 3.02 µM) | 0.78 µg/mL (≈ 1.51 µM) | 0.78 µg/mL (≈ 1.51 µM) | 0.78 µg/mL (≈ 1.51 µM) | 0.78 µg/mL (≈ 1.51 µM) |  | 
8 | O=C(O)c1ccc(-n2cc(CNc3cc(Cl)c(O)c(Cl)c3)c(-c3ccc(C(F)(F)F)cc3)n2)cc1 |  | 50 µg/mL (≈ 95.7 µM) | 50 µg/mL (≈ 95.7 µM) | 50 µg/mL (≈ 95.7 µM) | 12.5 µg/mL (≈ 23.9 µM) | inactive | 50 µg/mL (≈ 95.7 µM) | 50 µg/mL (≈ 95.7 µM) | 50 µg/mL (≈ 95.7 µM) | 50 µg/mL (≈ 95.7 µM) |  | 

From ChEMBL document CHEMBL4814057, “4-4-(Anilinomethyl)-3-[4-(trifluoromethyl)phenyl]-1H-pyrazol-1-ylbenzoic acid derivatives as potent anti-gram-positive bacterial agents” (Eur J Med Chem, 2021)
